Rows were chosen to be rich in hits. Some 3.5% of all compounds tested hit in one or more screens of this group.
PglD inh = inhibitors of Campylobacter jejuni PglD acetyltransferase | AID 602405 | 360,000 tested, 0.098% active | purified PglD enzyme, DTNB colorimetric CoA detection | inhibition, % at 12.5 µM; in the data active means inhibition above about 16%, passing the limit was not always enough
DENV2 CPE = inhibitors of DENV2 cytopathic effect; DENV2-infected cells, cytopathic effect rescue, plate reader; CPE inhibition, % at 9.99 µM; 350,000 tested, 1.7% active; AID 651640; in the data active means CPE inhibition above about 20%, passing the limit was not always enough; tested in BHK-21 cells;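 further: 0% = median of neutral control wells and 100% = median of positive control wells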
FN deposit inh = fibronectin deposition inhibition; 350,000 tested, 0.086% active; inhibition, % at 12.6 µM; AH1F fibroblasts, Alexa488-fibronectin deposition fluorescence, overnight;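 active means mean inhibition across replicates of 30% or more, regardless of how many single replicates reach that level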;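 further: positive control wells lacked labelled fibronectin entirely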
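Material: AH1F fibroblast monolayer depositing Alexa488-labelled fibronectin into matrix / Amount: 10000 AH1F cells per well / Signal: fluorescence 485/525 nm / Medium: DMEM, 2% serum / Compound: single dose, pinned / Incubation: 1 h cell adhesion before compound, then overnight fibronectin incubation / Reagent: Alexa488-FN, 24 nM final / Read-out: inhibition of fibronectin deposition signal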
PGC1a acetyl inh = PGC1a acetylation modulation, inhibitor mode | U2OS PGC1a acetylation, AlphaScreen anti-acetyl-lysine; with virally co-expressed GCN5 acetyltransferase | inhibition, % at 15.6 µM | 350,000 tested, 0.17% active | AID 651687;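 active means every replicate shows inhibition of at least 40%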;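 further: 0% = neutral control wells and 100% = positive control wells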
Env fusion inh = blocks HIV Env-driven cell-cell fusion; HeLa-JRFL Env/CEM21 cell fusion, luciferase; 360,000 tested, 1.1% active; inhibition, % at 12.3 µM; AID 651610;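 active means mean replicate inhibition score of at least 50 and every replicate individually at or above 50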;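 further: 0% = plate neutral controls and 100% = maraviroc near 300 nM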
rRNA inh HTS = inhibits bacterial ribosomal RNA function over humanized ribosomes; E. coli WT GFP vs humanized-ribosome RFP mutants, fluorescence, 24 h; hits give low values; DMSO median 0, no signal -100; GFP signal change (wild-type ribosome), % (test concentration not listed); 350,000 tested, 1.6% active; AID 720706;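 active means significant combined selectivity score with lowered wild-type GFP, culture density cut under 30%, mutant RFP and density less affected; inactive means any of these conditions unmet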
Numbers without * were called inactive; [ ] = another dose, or the depositor's remark.

How did COCCNC(=O)C[C@@H]1CC[C@@H]2[C@@H](COc3ccc(NC(=O)Cc4ccccc4)cc3C(=O)N2C)O1 do in these assays?
PglD inh: 2; DENV2 CPE: 4; FN deposit inh: -6; PGC1a acetyl inh: 4; Env fusion inh: -6[16.7 µM]; rRNA inh HTS: -2

Results for Nc1[nH]c(C(=O)c2ccc(Br)cc2)c(-c2ccc(F)cc2)c1C(=O)NCCc1c[nH]c2ccccc12 ?
DENV2 CPE: 26*; FN deposit inh: 1; Env fusion inh: 14

Results for COc1ccc(C#Cc2ccc([C@H]3[C@@H](CO)N4CCCCN(C(=O)c5ccncc5)C[C@H]34)cc2)cc1 ?
PglD inh: 0; DENV2 CPE: 47*; PGC1a acetyl inh: 5; rRNA inh HTS: 2

Results for COc1ccc(C(=O)NC(=S)NCc2cccnc2)cc1OC ?
PglD inh: 3; DENV2 CPE: -7; FN deposit inh: 6; PGC1a acetyl inh: -8; Env fusion inh: -2; rRNA inh HTS: -29*

What do the screens show for `Cc1ccccc1OCc1n(CC(=O)OC2CC(C)CCC2C(C)C)c2ccccc2[n+]1C` (centres undefined)?
DENV2 CPE: -7; FN deposit inh: 19; PGC1a acetyl inh: 12; Env fusion inh: 71*; rRNA inh HTS: -61

What do the screens show for `C[C@@H]1CN([C@@H](C)CO)C(=O)c2ccccc2-c2ccccc2CO[C@@H]1CN(C)S(=O)(=O)c1ccc(C#N)cc1`?
FN deposit inh: 17; rRNA inh HTS: -1

Results for COc1ccc(S(=O)(=O)Nc2ccc3c(c2)CC(=O)N([C@@H](C)CO)C[C@H](C)[C@H](CN(C)CC2CC2)O3)cc1 ?
FN deposit inh: -7; PGC1a acetyl inh: -4; Env fusion inh: -2[16.7 µM]; rRNA inh HTS: 2

What do the screens show for `Cc1cc(C)c2nc(N3CCC(C(=O)N4CCCC4)CC3)sc2c1`?
PglD inh: -3; DENV2 CPE: -1; PGC1a acetyl inh: -20; rRNA inh HTS: -25*

Results for Cc1oc2ccc(OCc3ccc(Br)cc3)cc2c1C(=O)O ?
PglD inh: -9; DENV2 CPE: 10; FN deposit inh: -5; PGC1a acetyl inh: 3; Env fusion inh: -5; rRNA inh HTS: -26*

Results for CN1CCN(C(=O)C[C@H]2CC[C@@H]3[C@@H](COc4ccc(NC(=O)C5CCCCC5)cc4C(=O)N3C)O2)CC1 ?
PglD inh: 7; DENV2 CPE: 18; FN deposit inh: -3; PGC1a acetyl inh: -11; Env fusion inh: 15[16.7 µM]; rRNA inh HTS: 6

Results for COc1ccc(NC(=O)Nc2ccc3c(c2)C(=O)N([C@H](C)CO)C[C@@H](C)[C@H](CN(C)Cc2ccncc2)OCCCC[C@@H](C)O3)cc1 ?
PglD inh: 1; DENV2 CPE: -13; PGC1a acetyl inh: -4; Env fusion inh: -10[16.7 µM]; rRNA inh HTS: -1

How did O=C(CCc1nc2ccccc2c(=O)[nH]1)N1CCN(c2ccccc2Cl)CC1 do in these assays?
PglD inh: -1; DENV2 CPE: 1; FN deposit inh: 8; PGC1a acetyl inh: 32; Env fusion inh: 1; rRNA inh HTS: 12

How did Cc1ccccc1-n1c(=O)c2ccccc2n2cnnc12 do in these assays?
PglD inh: -9; FN deposit inh: -5; Env fusion inh: 83*

What do the screens show for `CC[C@H](C)[C@H](NC(N)=O)C(=O)Nc1ccc(S(=O)(=O)NC(C)C)cc1`?
PglD inh: 6; DENV2 CPE: -3; FN deposit inh: 2; PGC1a acetyl inh: 0; Env fusion inh: 10; rRNA inh HTS: -22*

What do the screens show for `COc1ccc(NC(=O)c2cc([N+](=O)[O-])ccc2O)cc1`?
PGC1a acetyl inh: 8; Env fusion inh: 83*; rRNA inh HTS: -61

What do the screens show for `CN(C)C(=O)C[C@H]1C[C@@H]2c3cc(NS(=O)(=O)c4ccc(F)cc4)ccc3O[C@@H]2[C@H](CO)O1`?
PglD inh: 0; DENV2 CPE: -6; FN deposit inh: 2; PGC1a acetyl inh: 10; Env fusion inh: 13[16.7 µM]; rRNA inh HTS: 3

Results for COc1ccc(-n2c(SCC#N)nnc2-c2cccnc2)cc1 ?
PglD inh: -5; FN deposit inh: -24; PGC1a acetyl inh: inconclusive; Env fusion inh: -10

Results for COCC(=O)N1[C@H](CO)[C@H](c2ccccc2)C12CN(C(=O)c1cccnc1)C2 ?
DENV2 CPE: 14; PGC1a acetyl inh: 7; rRNA inh HTS: 9

Results for COc1cccc(C2c3cc4c(cc3OC(N3CCCC3)C2C)OCO4)c1O (centres undefined) ?
DENV2 CPE: -1; FN deposit inh: 11; PGC1a acetyl inh: 6; Env fusion inh: -2; rRNA inh HTS: -20*

How did C[C@@H]1CN([C@H](C)CO)C(=O)c2cccc(NS(=O)(=O)c3cccs3)c2O[C@@H]1CN(C)Cc1ccc(C(=O)O)cc1 do in these assays?
PglD inh: 12; DENV2 CPE: 6; PGC1a acetyl inh: 15; rRNA inh HTS: 6

How did C[C@@H]1C=C(C(=O)N2CCN(Cc3ccc4c(c3)OCO4)CC2)O[C@H](OCCCCO)C1 do in these assays?
PglD inh: 0; DENV2 CPE: 21*; FN deposit inh: 17; Env fusion inh: 15; rRNA inh HTS: 7

How did Cc1noc(C)c1S(=O)(=O)N(C)C[C@H]1OCCCC[C@@H](C)Oc2ccc(NC(=O)Nc3ccc(C(F)(F)F)cc3)cc2C(=O)N([C@@H](C)CO)C[C@@H]1C do in these assays?
PglD inh: 2; DENV2 CPE: 2; PGC1a acetyl inh: 6; Env fusion inh: 67*[16.7 µM]; rRNA inh HTS: 0

What do the screens show for `CCOC(=O)C1CCCN(C(=O)c2cc3c(C)nc4ccccc4c3o2)C1` (centres undefined)?
PglD inh: -3; FN deposit inh: 15; PGC1a acetyl inh: -3; Env fusion inh: 56*

How did CC(O)CNC1c2ccccc2CC1O (centres undefined) do in these assays?
PglD inh: -3; DENV2 CPE: 63*; FN deposit inh: -1; PGC1a acetyl inh: -10; Env fusion inh: 17; rRNA inh HTS: 13

What do the screens show for `Cc1noc(C)c1NC(=O)Nc1cccc2c1O[C@@H](CN(C)Cc1ccc(C(=O)O)cc1)[C@@H](C)CN([C@H](C)CO)C2=O`?
PglD inh: -2; DENV2 CPE: 10; PGC1a acetyl inh: 4; rRNA inh HTS: 3

How did COc1ccc(S(=O)(=O)N[C@H]2CC[C@@H](CC(=O)NCc3ccccc3F)O[C@H]2CO)cc1 do in these assays?
PglD inh: 2; DENV2 CPE: 59*; PGC1a acetyl inh: -5; Env fusion inh: 1[16.7 µM]; rRNA inh HTS: 1
